Results as given in PMC3182445 (The Journal of General Physiology, 2011).
Like-named read-outs stand apart in the source and are kept apart here. One block for each compound: values may come before it.

Tests used:
[1] = Free calcium concentration in bath medium by calcium ion selective electrode; type: physicochemical; conditions: agonist concentrations above 100 µM; Mg^2+-free buffer, Ca^2+ fixed at 950 µM
How it was run: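 Free Ca2+ read with a Ca2+-selective electrode. Mg2+-free buffer: 147 mM NaCl, 3 mM KCl, 10 mM glucose, 10 mM HEPES, pH 7.35, with 0.95 mM Ca2+. ATP or BzATP at 0, 1, 3.2, 10, 32, 100 and 320 µM, diluted from 10 mM aqueous stocks. Millivolt readings converted using a semilogarithmic standard curve. Means of three experiments.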

rat P2X7R = biological target: T1, rat P2X7R (Rattus norvegicus, UniProt Q64663); type: cell-based
T1 sequence (Q64663 1-595): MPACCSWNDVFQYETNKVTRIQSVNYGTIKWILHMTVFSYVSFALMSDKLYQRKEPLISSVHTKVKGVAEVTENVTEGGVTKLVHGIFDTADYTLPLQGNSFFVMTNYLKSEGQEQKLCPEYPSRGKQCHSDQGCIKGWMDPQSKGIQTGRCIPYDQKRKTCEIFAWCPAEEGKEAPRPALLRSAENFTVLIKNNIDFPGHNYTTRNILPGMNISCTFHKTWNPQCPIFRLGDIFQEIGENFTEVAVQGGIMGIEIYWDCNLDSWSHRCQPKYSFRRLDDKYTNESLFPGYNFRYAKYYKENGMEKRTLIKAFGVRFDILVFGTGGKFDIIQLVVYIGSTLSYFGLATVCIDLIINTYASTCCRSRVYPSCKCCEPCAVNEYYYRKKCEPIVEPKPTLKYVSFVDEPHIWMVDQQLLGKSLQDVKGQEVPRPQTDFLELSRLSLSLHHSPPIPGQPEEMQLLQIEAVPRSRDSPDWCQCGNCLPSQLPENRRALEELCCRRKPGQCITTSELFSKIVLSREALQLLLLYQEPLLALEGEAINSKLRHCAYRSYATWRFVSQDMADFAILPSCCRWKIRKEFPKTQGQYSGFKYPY

rP2X7R-H130A mutant = type: cell-based, rat; conditions: 100 µM BzATP; 10 mM Ca^2+ vs Ca^2+-deficient medium
How it was run: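 Rat P2X7R-H130A mutant transfected into HEK293 cells (2 µg DNA, Lipofectamine 2000, serum-free Opti-MEM 4.5 h, then 24–48 h), replated 2–10 h, EGFP-positive cells chosen. Whole-cell patch clamp at room temperature, −60 mV hold. Pipette: 145 mM NaCl, 10 mM EGTA, 10 mM HEPES, pH 7.35. Bath: Krebs-Ringer-like, 1 mM MgCl2, pH 7.35. 100 µM BzATP given in Ca2+-deficient or 10 mM Ca2+ medium. Four experiments, mean ± SEM.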

free Ca^2+ concentration in presence of BzATP relative to ATP (higher) [1]: 2–3%
Compound: 2’(3′)-O-4-benzoylbenzoyl)ATP [BzATP]

time for effect on receptor deactivation (rat P2X7R; 100 µM A438079 applied during washout of 100 µM BzATP, Ca^2+-containing and Ca^2+-deficient medium): ~0.8 s
potency relative to ATP (rat P2X7R; higher potency than ATP at rat receptor): ~3,000 fold
potency relative to BzATP (rat P2X7R; higher potency than BzATP at rat receptor): 200 fold
current generated when applied alone (rat P2X7R; no agonist, unpublished data): did not generate any current
IC50 (rat P2X7R; read-out: IC50, inhibition of current, cells stimulated with 32 µM BzATP): ~300 nM
IC50 (rat P2X7R; read-out: IC50, reduction of peak amplitude of current, applied together with 3.2 mM ATP, estimated): ~1000 nM
Compound: Clc1cccc(-c2nnnn2Cc2cccnc2)c1Cl [A438079]

rightward shift in agonist (ATP, BzATP) dose-response (rat P2X7R; naive receptors, 2-mM Ca^2+-containing vs Ca^2+-deficient medium, 1 mM Mg^2+): ~0.5 log units
Compound: [Ca+2] [Ca^2+, calcium]
decrease in the peak amplitude of current (rP2X7R-H130A mutant): 15 fold
